According to PMC4122542 (Journal of medicinal chemistry, 2008):

Experiments:
RG2 cells [1] = assay: MTT cytotoxicity assay in wild-type cells; assay type: cell-based, Rat
Summary of the method: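 Non-transduced rat glioma RG2 cells were grown in DMEM with 10% FBS and 1% penicillin/streptomycin at 37 °C under 5% CO2, then seeded at 1.5 × 10^3 cells/well and incubated overnight. Test compound was applied at 0.001–1000 μmol/L in quadruplicate for 72 h at 37 °C. MTT (1 mg/mL) was added for 3 h, and formazan was dissolved in DMSO. A490 (650 nm reference) was blank-subtracted and growth expressed as % of untreated control.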

[2] = cited from earlier work
RG2 cells [3] = assay: In vitro cell uptake of radiolabeled nucleosides in non-transduced control cells; assay type: cell-based, Rat; conditions: 2 h incubation, % of total radioactivity per 10^6 cells, wild-type RG2 cells
RG2TK+ cells = assay: In vitro cell uptake of radiolabeled nucleosides in HSV1-tk expressing cells; assay type: cell-based, Rat; conditions: 2 h incubation, % of total radioactivity per 10^6 cells
[4] = normal mice; cited from earlier work

O=c1[nH]c(=O)n([C@@H]2O[C@H](CO)[C@@H](O)[C@@H]2F)cc1I [FIAU]
Cytotoxicity to RG2 cells (in words) (RG2 cells [1]): moderately toxic to RG2 cells | Diffusion across the intact BBB [2]: does not diffuse across the intact BBB

Nc1nc(O)c2ncn(COC(CO)CO)c2n1 [GCV, ganciclovir]
Cytotoxicity to RG2 cells (in words) (RG2 cells [1]): not active against RG2 cells

O=c1[nH]c(=O)n([C@@H]2O[C@H](CO)[C@@H](O)[C@@H]2F)cc1CCCC[18F] [[^18F]FFBuAU]
% Uptake per 10^6 Cells, RG2 (RG2 cells [3]): 0.66 % per 10^6 cells

O=c1[nH]c(=O)n([C@H]2C[C@H](O)[C@@H](CO)O2)cc1CCCCC[18F] [[^18F]FPeDU]
% Uptake per 10^6 Cells, RG2 (RG2 cells [3]): 0.23 % per 10^6 cells

O=c1[nH]c(=O)n([C@H]2C[C@H](O)[C@@H](CO)O2)cc1CCC[18F] [[^18F]FPrDU]
% Uptake per 10^6 Cells, RG2TK+ (RG2TK+ cells): 8.4 % per 10^6 cells

O=c1[nH]c(=O)n([C@@H]2O[C@H](CO)[C@@H](O)[C@@H]2F)cc1/C=C/[123I] [[^123I]IVFAU]
Brain uptake [4]: very low brain uptake

O=c1[nH]c(=O)n([C@@H]2O[C@H](CO)[C@@H](O)[C@H]2F)cc1/C=C/[123I] [[^123I]IVFRU]
Brain uptake [4]: very low brain uptake

O=c1[nH]c(=O)n([C@@H]2O[C@H](CO)[C@@H](O)[C@@H]2F)cc1[125I] [[^125I]FIAU, 2′-fluoro-2′-deoxy-5-[^125I]iodo-1-β-D-arabinofuranosyluracil]
% Uptake per 10^6 Cells, RG2TK+ (RG2TK+ cells): 29.4 % per 10^6 cells | % Uptake per 10^6 Cells, RG2 (RG2 cells [3]): 3.44 % per 10^6 cells
